Screening results deposited in PubChem by several laboratories.
ANO1 block – inhibitors of mouse TMEM16A calcium-activated chloride channel. normalized B-score (activity score, 25-100; higher = stronger inhibition) at 10 µM. HEK293 TMEM16A/YFP iodide influx fluorescence, ionomycin. 310,000 tested, 1.2% active. AID 588511;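 active = ratio plate-corrected score three or more library SD toward inhibition, starting fluorescence score within five deviations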;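 note: score derived from kinetic fluorescence span divided by baseline fluorescence per well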
Target sequence (Q8BHY3 whole entry, looked up): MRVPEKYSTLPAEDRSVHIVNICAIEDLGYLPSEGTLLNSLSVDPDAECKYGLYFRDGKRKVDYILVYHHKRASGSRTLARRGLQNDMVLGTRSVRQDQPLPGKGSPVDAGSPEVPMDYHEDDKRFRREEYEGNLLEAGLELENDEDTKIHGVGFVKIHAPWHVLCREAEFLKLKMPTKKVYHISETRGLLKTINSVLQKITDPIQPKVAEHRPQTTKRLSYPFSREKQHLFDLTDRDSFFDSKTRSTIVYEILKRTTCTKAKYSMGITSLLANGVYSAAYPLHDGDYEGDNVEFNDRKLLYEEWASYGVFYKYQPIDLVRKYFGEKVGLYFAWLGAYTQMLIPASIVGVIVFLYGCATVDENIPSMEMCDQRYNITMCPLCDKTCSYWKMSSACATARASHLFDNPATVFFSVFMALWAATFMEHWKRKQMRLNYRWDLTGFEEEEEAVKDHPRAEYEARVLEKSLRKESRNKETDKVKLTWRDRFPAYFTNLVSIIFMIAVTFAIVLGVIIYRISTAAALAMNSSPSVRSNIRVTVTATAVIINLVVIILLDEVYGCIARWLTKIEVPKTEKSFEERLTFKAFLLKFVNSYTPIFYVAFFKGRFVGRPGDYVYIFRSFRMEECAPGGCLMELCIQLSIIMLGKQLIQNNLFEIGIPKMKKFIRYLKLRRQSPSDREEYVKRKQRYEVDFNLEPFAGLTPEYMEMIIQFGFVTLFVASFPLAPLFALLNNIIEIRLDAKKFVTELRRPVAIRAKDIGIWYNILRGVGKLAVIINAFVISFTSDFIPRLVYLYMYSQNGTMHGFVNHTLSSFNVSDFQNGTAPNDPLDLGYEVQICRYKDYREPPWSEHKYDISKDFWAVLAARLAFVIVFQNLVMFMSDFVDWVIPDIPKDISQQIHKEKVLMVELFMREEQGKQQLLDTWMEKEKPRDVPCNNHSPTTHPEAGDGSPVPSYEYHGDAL
TMEM16A act – activates or potentiates the mouse TMEM16A chloride channel | Q8BHY3 | HEK293 TMEM16A/YFP-H148Q/I152L, iodide quench fluorescence; stronger effect = lower value | B-score at 10 µM | 340,000 tested, 0.3% active;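 active = fluorescence-ratio B-score plate-corrected deviation score at least 3 library SD below zero, with starting fluorescence score within 5 deviations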;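 note: channel opened by trigger with iodide after compound preincubation; score built on the fluorescence ratio of max minus min over baseline; more negative score means more quench and so TMEM16A activation or potentiation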
CSC inhib – blocks cancer stem cells | inhibition, % at 7.5 µM | cancer stem cell-like cells viability, luminescence | 300,000 tested, 1.1% active; in the data active = inhibition above about 75%; tested in HMLE shEcad cells
Beta apoptosis – beta cell apoptosis inhibition. INS-1E cytokine-induced death, ATP luminescence, 48 h; percent of positive-control rescue, neutral wells zero. protection from apoptosis, % (concentration not given with the values). 300,000 tested, 0.8% active. AID 435005;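 active = Every replicate reaches about 75%, or at least half do and their mean reaches it too, limit read from the data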;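 note: 0% = cytokine-treated negative control wells and 100% = positive control rescue; higher means more ATP so stronger rescue from cytokine killing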
MC4R antagonist – human MC4R antagonism in cAMP assay. MC4R-expressing cells, MTII-stimulated cAMP, LANCE TR-FRET. 360,000 tested, 0.48% active. inhibition, % at 6.5 µM;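 active = inhibition above its plate's cutoff, the mean of tested wells on that plate plus 3 SD, cut at about 29% in these data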;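 note: 0% = Melanotan II alone and 100% = Melanotan II plus saturating MCL0020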
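Material: human MC4R-expressing U2OS cells. Probe or stimulus: Melanotan II challenge. Dosing: 6.5 µM single dose. Times: 30-min compound, 1-h challenge, 1-h detection, room temperature. Technique: TR-FRET with Eu-cAMP and labeled anti-cAMP, 671 nm. Replication: singlicate.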
MC4R barr agon – agonists of human melanocortin 4 receptor (MC4R) beta-arrestin; P32245; U2OS MC4R beta-arrestin complementation, luminescence; percent of melanotan II response, DMSO zero; activation, % at 8.9 µM; 360,000 tested, 0.98% active;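 active = activation above a per-plate cutoff, the mean activation of sample wells on that plate plus 3 SD, cut at about 8% in these data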
* hit, by the source's call. Most compounds without a hit are left out; they make up all but 3.8% or so of the library.

What do the screens show for `CC(=O)Oc1c(I)cc(I)cc1C(=O)Nc1ccc(Cl)cc1`?
ANO1 block: 100*; TMEM16A act: inactive; CSC inhib: 107.6*; Beta apoptosis: 105.5*; MC4R antagonist: 6.8; MC4R barr agon: -0.8

How did Cc1nn(Cc2ccccc2Cl)c2sc(C(=O)Nc3nccs3)cc12 do in these assays?
ANO1 block: inactive; TMEM16A act: inactive; CSC inhib: 6.8; Beta apoptosis: 1.3; MC4R antagonist: -6.3; MC4R barr agon: 7.2

How did Cc1ccc(NC(=O)c2cc(-c3ccccc3)nn2-c2ccccc2)cc1 do in these assays?
ANO1 block: inactive; TMEM16A act: inactive; CSC inhib: 87.9*; Beta apoptosis: 2.3; MC4R antagonist: 18.6; MC4R barr agon: 0.4

How did Cn1ncc(Cl)c1C(=O)N/N=C/c1cc2c(cc1[N+](=O)[O-])OCO2 do in these assays?
ANO1 block: inactive; TMEM16A act: inactive; CSC inhib: -9.8; Beta apoptosis: -1.7; MC4R antagonist: -1.9; MC4R barr agon: 0.5

Results for CCOC(=O)c1ccc([N+](=O)[O-])c(CS(=O)(=O)c2ccc(Cl)cc2)c1 ?
ANO1 block: inactive; TMEM16A act: inactive; CSC inhib: -1.0; Beta apoptosis: 1.0; MC4R antagonist: 8.5; MC4R barr agon: -0.2

How did CCN(CC)S(=O)(=O)c1cc(NC(=O)CNc2cccc(S(=O)(=O)N3CCCC3)c2)ccc1C do in these assays?
ANO1 block: 100*; TMEM16A act: inactive; CSC inhib: -4.4; Beta apoptosis: 88.8*; MC4R antagonist: 3.8; MC4R barr agon: -2.6

How did CC(NCc1ccc([N+](=O)[O-])cc1)C1COc2ccccc2O1 (stereo unspecified) do in these assays?
ANO1 block: inactive; TMEM16A act: inactive; CSC inhib: 3.8; Beta apoptosis: -7.0; MC4R antagonist: 9.7; MC4R barr agon: 0.7

What do the screens show for `COc1ccc([C@H]2CC(=O)C=C(c3ccc(-c4ccccc4)c(F)c3)C2)cc1OC`?
TMEM16A act: -6.23*; CSC inhib: 10.1; Beta apoptosis: -2.0; MC4R antagonist: 12.2; MC4R barr agon: -0.2

What do the screens show for `CC(C)C[C@H](NC(=O)c1nc[nH]c1C(=O)NC(c1ccccc1)c1ccccc1)C(=O)OC(C)(C)C`?
ANO1 block: inactive; TMEM16A act: inactive; CSC inhib: 97.0*; Beta apoptosis: 36.2; MC4R antagonist: 13.9; MC4R barr agon: -2.5

How did O=C(Nc1ccc(Oc2ccc(NC(=O)Nc3ccc([N+](=O)[O-])cc3)cc2)cc1)Nc1ccc([N+](=O)[O-])cc1 do in these assays?
ANO1 block: inactive; TMEM16A act: inactive; CSC inhib: 49.6; Beta apoptosis: 109.7*; MC4R antagonist: 12.9; MC4R barr agon: -1.5

What do the screens show for `O=C(Nc1ccc(N2CCN(Cc3ccccc3F)CC2)cc1)c1ccc([N+](=O)[O-])o1`?
ANO1 block: inactive; TMEM16A act: inactive; CSC inhib: 103.0*; Beta apoptosis: 48.4; MC4R antagonist: -6.7; MC4R barr agon: -4.1

How did C/C(=N\Nc1nc2ccccc2[nH]1)c1cc2ccccc2o1 do in these assays?
ANO1 block: inactive; TMEM16A act: inactive; CSC inhib: 20.4; Beta apoptosis: 26.1; MC4R antagonist: -3.1; MC4R barr agon: 4.6

How did O=C(NCCN1CCCC1)c1ccc2c(c1)N(Cc1cccc(Cl)c1)C(=O)c1ccccc1S2(=O)=O do in these assays?
ANO1 block: inactive; TMEM16A act: inactive; CSC inhib: 107.1*; Beta apoptosis: 0.3; MC4R antagonist: 11.7; MC4R barr agon: -2.3

What do the screens show for `Cc1oc(-c2cccc(Cl)c2)nc1CS(=O)(=O)CC(=O)NCc1ccco1`?
ANO1 block: inactive; TMEM16A act: inactive; CSC inhib: -5.7; Beta apoptosis: -4.1; MC4R antagonist: 6.9; MC4R barr agon: -2.6

Results for CCN(CC)c1ccc(/C=N/NC(=O)c2cccc(S(=O)(=O)N3CCOCC3)c2)c(O)c1 ?
ANO1 block: inactive; TMEM16A act: inactive; CSC inhib: 109.9*; Beta apoptosis: 74.9*; MC4R antagonist: 12.5; MC4R barr agon: -2.1

How did c1ccc(N(c2ccccc2)c2nc(N3CCCC3)nc(-n3ccnc3)n2)cc1 do in these assays?
ANO1 block: inactive; TMEM16A act: inactive; CSC inhib: 101.2*; Beta apoptosis: 24.2; MC4R antagonist: 20.2; MC4R barr agon: -1.7

Results for O=CNc1cc(-c2ccc(C(=O)NC3CC3)cc2)cn2c(-c3ccccc3)cnc12 ?
MC4R antagonist: 6.6; MC4R barr agon: 5.8

Results for COc1ccc([C@H]2CC(=O)C=C(c3ccc4ccccc4c3)C2)cc1OC ?
TMEM16A act: inactive; CSC inhib: 10.5; Beta apoptosis: -4.9; MC4R antagonist: 7.5; MC4R barr agon: -2.6

How did CCCCCN1CC(=O)N2C(C)c3[nH]c4ccccc4c3C[C@H]2C1=O (stereo partly specified) do in these assays?
ANO1 block: inactive; TMEM16A act: inactive; CSC inhib: -13.8; Beta apoptosis: 0.5; MC4R antagonist: 14.0; MC4R barr agon: 2.4

Results for Cc1ccc(OCC(=O)NN2C(=O)c3ccccc3C2=O)cc1 ?
ANO1 block: inactive; TMEM16A act: inactive; CSC inhib: 11.7; Beta apoptosis: -5.1; MC4R antagonist: -0.6; MC4R barr agon: -1.2

Results for COc1ccc(CCNc2c3ccccc3nc3ccccc23)cc1OC ?
ANO1 block: inactive; TMEM16A act: inactive; CSC inhib: 12.6; Beta apoptosis: 76.8*; MC4R antagonist: 4.5; MC4R barr agon: 0.6

How did c1ccc(CSc2ccc(-c3ccccn3)nn2)cc1 do in these assays?
ANO1 block: inactive; TMEM16A act: inactive; CSC inhib: 86.2*; Beta apoptosis: 86.6*; MC4R antagonist: 6.1; MC4R barr agon: -1.8

How did O=C(Nc1ccc([N+](=O)[O-])cc1)Nc1nc(-c2ccc(Cl)s2)cs1 do in these assays?
ANO1 block: inactive; TMEM16A act: inactive; CSC inhib: 97.1*; Beta apoptosis: 128.6*; MC4R antagonist: 4.8; MC4R barr agon: 1.3

How did CCOC(=O)Cc1csc(NC(=O)C(NC(=O)C2CCC(C)CC2)C(C)C)n1 (stereo unspecified) do in these assays?
ANO1 block: inactive; TMEM16A act: inactive; CSC inhib: -7.0; Beta apoptosis: 6.1; MC4R antagonist: 2.2; MC4R barr agon: -0.1

How did COc1ccccc1-[n+]1c(C)cc(/C=C2\Sc3ccccc3N2C)cc1C do in these assays?
ANO1 block: inactive; TMEM16A act: inactive; CSC inhib: 67.7; Beta apoptosis: 109.9*; MC4R antagonist: -34.7; MC4R barr agon: -2.7

Results for N#Cc1ccccc1OCC(=O)NNC(=O)CCC1CCCC1 ?
TMEM16A act: inactive; CSC inhib: -11.7; Beta apoptosis: -8.7; MC4R antagonist: 2.7; MC4R barr agon: -2.8

How did O=C(Nc1cccc(Cl)c1Cl)c1ccc(-c2ccccc2)cc1 do in these assays?
ANO1 block: inactive; TMEM16A act: inactive; CSC inhib: -13.4; Beta apoptosis: -0.2; MC4R antagonist: -0.9; MC4R barr agon: 4.4

What do the screens show for `COc1ccc(CC(=O)Nc2cccc(S(=O)(=O)N3CCCCCC3)c2)cc1OC`?
ANO1 block: inactive; TMEM16A act: inactive; CSC inhib: 9.9; Beta apoptosis: 86.7*; MC4R antagonist: 1.1; MC4R barr agon: -5.5
